ChEMBL document CHEMBL1151890, “Synthesis and SAR of amino acid-derived heterocyclic progesterone receptor full and partial agonists” (Bioorg Med Chem Lett, 2009)

Tests used:
Type in all cases: ADME, organism-based
[1] = Cmax in rat at 2 mg/kg, po; design: dose 2 mg/kg, route oral; details: in vivo
Summary of the method: (§1)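 Rats were dosed both intravenously and orally, at 1.1 or 1.2 mg/kg iv and 2.0 or 2.3 mg/kg po. Plasma parameters were derived from these dosings. Values are means of three experiments with standard deviation.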

[2] = Oral bioavailability in rat at 2 mg/kg; details: in vivo; summary of the method: as §1
[3] = Half life in rat at 2 mg/kg, po; design: dose 2 mg/kg, route oral; details: in vivo; summary of the method: as §1
[4] = AUC (0 to t) in rat at 2 mg/kg, po; design: dose 2 mg/kg, route oral; details: plasma; summary of the method: as §1

**Q.** What does the source list for CC(C)CC(c1nnnn1C)N(CC(C)C)c1ccc(C#N)c(Cl)c1 (centres undefined)?
**A.** Cmax [1]: 146 ng/mL; bioavailability [2]: 100%; half-life [3]: 8.9 h; AUC(0-t) [4]: 572 ng·h/mL
